From ChEMBL document CHEMBL4177578, “Synthesis, pharmacological activities and molecular docking studies of pyrazolyltriazoles as anti-bacterial and anti-inflammatory agents” (Bioorg Med Chem, 2017)
The source made the active and inactive calls. The rule behind the calls is not given here.

Tests used:
Type in all cases: functional
[1] = Anti-inflammatory activity at 100 ug/ml using bovine serum albumin and egg albumin proteins incubated at 37 degC for 20 mins and then heated to 95 degC for 20 mins by UV-visible Spectrophotometry based protein denaturation method
Method in brief: (§1)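 Albumin (bovine serum or egg) at 1% in 50 mM sodium phosphate buffer pH 6.4. Mixture is 0.1 ml test sample (1 mg/ml) plus 0.2 ml albumin, made to 5 ml with buffer. Held 37 °C for 20 min, then 95 °C for 20 min. Cooled to room temperature, turbidity read at 660 nm. % inhibition = (Abs control − Abs sample)/Abs control × 100. Triplicate, averaged.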

[2] = test system: Micrococcus luteus; assay: Antimicrobial activity against Micrococcus luteus incubated for 12 to 16 hrs by tube dilution method
Method in brief: (§2)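 Tube dilution, serial from 500 to 1.9 µg/mL, plus drug-free control tube. Each tube inoculated with 1 mL culture at OD 0.2, incubated 37 °C for 12–16 h. MIC is the lowest concentration with no growth by turbidity. MBC is found by plating each tube on nutrient agar: the lowest concentration at which all cells are killed.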

[3] = test system: Salmonella paratyphi; assay: Antimicrobial activity against Salmonella paratyphi incubated for 12 to 16 hrs followed by plating in nutrient agar by tube dilution method; conditions: Salmonella enterica subsp. enterica serovar Paratyphi A
Method in brief: (§3)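 After 12-16 h at 37 °C in tube dilution (500 to 1.9 µg/mL; 1 mL inoculum at OD 0.2), the culture from each tube was plated on nutrient agar. MBC is the concentration at which cells are completely killed.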

[4] = test system: Salmonella typhi; assay: Antimicrobial activity against Salmonella typhi incubated for 12 to 16 hrs followed by plating in nutrient agar by tube dilution method; conditions: Salmonella enterica subsp. enterica serovar Typhi; method in brief: as §3
[5] = test system: Staphylococcus aureus; assay: Antimicrobial activity against Staphylococcus aureus at 1 mg/ml incubated for 20 to 30 mins followed by incubation for 24 hrs at 37 degC by agar plate method
Method in brief: (§4)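 Agar well diffusion on nutrient agar. Plates swabbed with 60 µL inoculum; 8 mm wells loaded with 100 µL of compound at 1.0 mg/mL. Held 20–30 min at 4 °C for diffusion, then 24 h at 37 °C. Inhibition zone diameter read in mm. Triplicate.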

[6] = Anti-inflammatory activity using bovine serum albumin and egg albumin proteins incubated at 37 degC for 20 mins and then heated to 95 degC for 20 mins by UV-visible Spectrophotometry based protein denaturation method; method in brief: as §1
[7] = test system: Salmonella typhi; assay: Antimicrobial activity against Salmonella typhi at 1 mg/ml incubated for 20 to 30 mins followed by incubation for 24 hrs at 37 degC by agar plate method; conditions: Salmonella enterica subsp. enterica serovar Typhi
Method in brief: (§5)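 Agar well diffusion on nutrient agar. Plates swabbed with 60 µL inoculum, 8 mm wells loaded with 100 µL sample at 1.0 mg/mL, streptomycin standard and control in separate wells. Plates held 20–30 min at 4 °C for diffusion, then 24 h at 37 °C. Zone diameter read in mm; triplicate.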

[8] = Anti-inflammatory activity at 50 ug/ml using bovine serum albumin and egg albumin proteins incubated at 37 degC for 20 mins and then heated to 95 degC for 20 mins by UV-visible Spectrophotometry based protein denaturation method; method in brief: as §1
[9] = test system: Salmonella typhi; assay: Antimicrobial activity against Salmonella typhi incubated for 12 to 16 hrs by tube dilution method; conditions: Salmonella enterica subsp. enterica serovar Typhi
Method in brief: (§6)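 Broth tube dilution, two-fold serial dilutions from 500 to 1.9 µg/mL plus a drug-free control tube. Each tube inoculated with 1 mL culture at OD 0.2 (~McFarland standard), 37 °C for 12-16 h. Turbidity compared with the control tube. MIC is the lowest concentration giving complete growth inhibition.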

[10] = test system: Salmonella paratyphi; assay: Antimicrobial activity against Salmonella paratyphi at 1 mg/ml incubated for 20 to 30 mins followed by incubation for 24 hrs at 37 degC by agar plate method; conditions: Salmonella enterica subsp. enterica serovar Paratyphi A; method in brief: as §5
[11] = test system: Micrococcus luteus; assay: Antimicrobial activity against Micrococcus luteus at 1 mg/ml incubated for 20 to 30 mins followed by incubation for 24 hrs at 37 degC by agar plate method; method in brief: as §4
[12] = test system: Salmonella paratyphi; assay: Antimicrobial activity against Salmonella paratyphi incubated for 12 to 16 hrs by tube dilution method; conditions: Salmonella enterica subsp. enterica serovar Paratyphi A; method in brief: as §6
[13] = test system: Micrococcus luteus; assay: Antimicrobial activity against Micrococcus luteus incubated for 12 to 16 hrs followed by plating in nutrient agar by tube dilution method; method in brief: as §2

Row | SMILES | inhibition [1] | MIC [2] | MBC [3] | MBC [4] | diameter of the inhibition zone (DIZ) [5] | IC50 [6] | diameter of the inhibition zone (DIZ) [7] | inhibition [8] | MIC [9] | diameter of the inhibition zone (DIZ) [10] | diameter of the inhibition zone (DIZ) [11] | MIC [12] | MBC [13]
1 | COC(=O)c1nnn(Cc2cn(-c3ccccc3)nc2-c2ccc(C)cc2)c1C(=O)OC | inactive | inactive | inactive | inactive | inactive | Not Active | inactive | inactive | inactive | inactive | inactive | inactive | inactive
2 | [N-]=[N+]=NCc1cn(-c2ccccc2)nc1-c1ccc(Cl)cc1Cl | inactive | inactive | inactive | inactive | inactive | Not Active | inactive | inactive | inactive | inactive | inactive | inactive | inactive
3 | CCOC(=O)c1nnn(Cc2cn(-c3ccccc3)nc2-c2ccccc2)c1C(=O)OCC | inactive | inactive | inactive | inactive | inactive | Not Active | inactive | inactive | inactive | inactive | inactive | inactive | inactive
4 | COC(=O)c1nnn(Cc2cn(-c3ccccc3)nc2-c2ccc(Cl)cc2)c1C(=O)OC | inactive | inactive | inactive | inactive | inactive | Not Active | inactive | inactive | inactive | inactive | inactive | inactive | inactive
5 | [N-]=[N+]=NCc1cn(-c2ccccc2)nc1-c1ccccc1 | inactive | inactive | inactive | inactive | inactive | Not Active | inactive | inactive | inactive | inactive | inactive | inactive | inactive
6 | CCOC(=O)c1nnn(Cc2cn(-c3ccccc3)nc2-c2ccc(OC)cc2)c1C(=O)OCC | inactive | inactive | inactive | inactive | inactive | Not Active | inactive | inactive | inactive | inactive | inactive | inactive | inactive
7 | [N-]=[N+]=NCc1cn(-c2ccccc2)nc1-c1ccc(Cl)cc1 | inactive | inactive | inactive | inactive | inactive | Not Active | inactive | inactive | inactive | inactive | inactive | inactive | inactive
8 | Cc1ccc(-n2cc(CN=[N+]=[N-])c(-c3ccccc3)n2)cc1C | inactive | inactive | inactive | inactive | inactive | Not Active | inactive | inactive | inactive | inactive | inactive | inactive | inactive
9 | COC(=O)c1nnn(Cc2cn(-c3ccccc3)nc2-c2ccccc2)c1C(=O)OC | inactive | inactive | inactive | inactive | inactive | Not Active | inactive | inactive | inactive | inactive | inactive | inactive | inactive
10 | COc1ccc(-c2cn(Cc3cn(-c4ccccc4)nc3-c3ccccc3)nn2)cc1 | inactive | inactive | inactive | inactive | inactive | Not Active | inactive | inactive | inactive | inactive | inactive | inactive | inactive
11 | Cc1ccc(-c2nn(-c3ccccc3)cc2CN=[N+]=[N-])cc1 | inactive | inactive | inactive | inactive | inactive | Not Active | inactive | inactive | inactive | inactive | inactive | inactive | inactive
12 | c1ccc(-c2cn(Cc3cn(-c4ccccc4)nc3-c3ccccc3)nn2)cc1 | inactive | inactive | inactive | inactive | inactive | Not Active | inactive | inactive | inactive | inactive | inactive | inactive | inactive
13 | COC(=O)c1nnn(Cc2cn(-c3ccc(Cl)cc3)nc2-c2ccccc2)c1C(=O)OC | inactive | inactive | inactive | inactive | inactive | Not Active | inactive | inactive | inactive | inactive | inactive | inactive | inactive
